Data: ChEMBL document CHEMBL4052589, “Discovery of Imidazo[1,2-a]pyridine Ethers and Squaramides as Selective and Potent Inhibitors of Mycobacterial Adenosine Triphosphate (ATP) Synthesis” (J Med Chem, 2017)
pIC50: −log10 of the molar value. Converted amounts (≈) assume the structure as drawn. The source made the active and inactive calls. No cut-off for these calls is given here.

What was measured:
[1] = Inhibition of ATP synthase in Mycobacterium smegmatis inverted membrane vesicles using NADH as substrate incubated for 60 mins by luciferin-luciferase reaction based bioluminescence assay; set-up: species or system Mycolicibacterium smegmatis
Procedure, shortened: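 ATP made by oxidative phosphorylation in M. smegmatis inverted membrane vesicles (IMVs), driven by NADH with ADP and Pi as ATP synthase substrates. ATP was read by luminescence. IC50 was taken from dose-response testing.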

[2] = test system: Mycobacterium tuberculosis; experiment: Antimycobacterial activity against Mycobacterium tuberculosis H37Rv by turbidometric method; assay type: functional
Procedure, shortened: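 MIC taken as the minimum concentration inhibiting M. tuberculosis growth by 80%.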

[3] = test system: Mycolicibacterium smegmatis; experiment: Inhibition of cytochrome c oxidase in Mycobacterium smegmatis inverted membrane vesicles lacking cytochrome-bd complex assessed as reduction of oxygen consumption treated between 250 to 450 secs post NADH addition
[4] = test system: Mycolicibacterium smegmatis; experiment: Inhibition of oxygen consumption in Mycobacterium smegmatis inverted membrane vesicles lacking cytochrome bc1 complex treated between 250 to 450 secs post NADH addition; assay type: functional
[5] = Selectivity index, ratio of IC50 for human THP1 cells to MIC for Mycobacterium tuberculosis H37Rv; assay type: toxicity; details: read-out: Selectivity Index
Procedure, shortened: (§1)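 Cytotoxicity index is MMIC divided by M. tuberculosis MIC. MMIC is the minimum concentration inhibiting A549 or THP1 proliferation by 50%. MIC is the concentration giving 80% growth inhibition.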

[6] = Selectivity index, ratio of IC50 for human A549 cells to MIC for Mycobacterium tuberculosis H37Rv; assay type: toxicity; details: read-out: Selectivity Index; procedure, shortened: as §1
[7] = Lipophilicity, log D of compound; assay type: physicochemical; details: octanol/water
Plasma [8] = experiment: Drug uptake in BALB/c mouse plasma at 100 mg/kg, po in presence of pan CYP inhibitor ABT by LC-MS/MS method; assay type: ADME, organism-based; details: in vivo
[9] = test system: Mycobacterium tuberculosis; experiment: Bactericidal activity against Mycobacterium tuberculosis H37Rv; assay type: functional
[10] = test system: Mycolicibacterium smegmatis; experiment: Selectivity ratio of IC50 for NDH2 in Mycobacterium smegmatis inverted membrane vesicles using NADH as substrate to IC50 for SDH in Mycobacterium smegmatis inverted membrane vesicles using succinate as substrate
[11] = test system: Mycolicibacterium smegmatis; experiment: Selectivity ratio of IC50 for NADH dependent ATP synthesis in Mycobacterium smegmatis inverted membrane vesicles lacking cytochrome-bc1 complex to IC50 for cytochrome c oxidase in Mycobacterium smegmatis inverted membrane vesicles assessed as decrease in NADH dependent ATP synthesis
[12] = test system: Mycobacterium tuberculosis; experiment: Antimycobacterial activity against Mycobacterium tuberculosis H37Rv infected in BALB/c mouse assessed as bacterial growth inhibition at 100 to 200 mg/kg, po qd administered […] for 2 weeks; assay type: functional, organism-based
Plasma [13] = experiment: Ratio of free plasma concentration in BALB/c mouse infected with Mycobacterium tuberculosis H37Rv in absence of pan CYP inhibitor ABT to presence of pan CYP inhibitor ABT; assay type: ADME
Mus musculus = experiment: Time required for free plasma concentration to maintain above in vitro MIC for Mycobacterium tuberculosis H37Rv in BALB/c mouse infected with Mycobacterium tuberculosis H37Rv at 100 mg/kg, po in presence of pan CYP inhibitor ABT

Compound | pIC50 [1] | MIC80 [2] [µM] | other results
COCCCOc1c(-c2ccccc2)nc2ccccn12 | 4.72 | > 15 | 
O=c1c(NCc2cnccn2)c(-c2ccc(N3CCOCC3)cc2)c1=O | 6.11 | 3.12 to 12.5 (≈ 1.09 to 4.38 µg/mL) | 
Cc1ccc2nc(-c3ccc(F)cc3)c(OCCCOc3cncnc3)n2c1 | 5.25 | 6.9 (≈ 2.61 µg/mL) | inhibition [3]: Active; inhibition [4]: inactive
CO[C@H]1/C=C/O[C@@]2(C)Oc3c(C)c(O)c4c(O)c(c(/C=N/N5CCN(C)CC5)c(O)c4c3C2=O)NC(=O)/C(C)=C\C=C\[C@H](C)[C@H](O)[C@@H](C)[C@@H](O)[C@@H](C)[C@H](OC(C)=O)[C@@H]1C [RIFAMPIN] |  | 0.004 (≈ 0.00329 µg/mL) | 
CC(Nc1c(-c2ccc(N3CCOCC3)cc2)c(=O)c1=O)c1ccccn1 (configuration not stated) | < 4.60 | > 100 | 
O=c1c(NCc2ccccc2)c(-c2ccc(N3CCOCC3)cc2)c1=O | < 4.00 | > 100 | 
Cc1ccc2nc(-c3ccc(F)cc3)c(OCCCOc3ccc(C)nc3C)n2c1 | 7.05 | 6.3 (≈ 2.55 µg/mL) | 
Cc1ccc2nc(-c3ccccc3)c(OCCCN3CCN(C)CC3)n2c1 | 5.19 | > 200 | 
N#Cc1ccc2nc(-c3ccccc3)c(OCCCOc3ccccc3)n2c1 | < 4.00 | > 250 | 
Fc1ccc(OCCOc2c(-c3ccccc3)nc3ccc(Cl)cn23)cc1 | 7.40 | < 1 | inhibition [3]: Active; inhibition [4]: inactive
Clc1ccc2nc(-c3ccccc3)c(OCCN3CCOCC3)n2c1 | 4.44 | > 200 | Selectivity ratio [5]: 0.5; Selectivity ratio [6]: 0.5; logD [7]: 3.3
Cc1ccc2nc(-c3ccc(F)cc3)c(OCCCNc3ccc(F)c(C)c3)n2c1 | 8.30 | 0.03 (≈ 0.0122 µg/mL) | Drug uptake (Plasma [8]): Active; MBC [9]: > 100 µM
COc1nc2ccc(Br)cc2cc1[C@@H](c1ccccc1)[C@@](O)(CCN(C)C)c1cccc2ccccc12 |  |  | Ratio IC50 [10]: 1.5; Ratio IC50 [11]: 2; inhibition [3]: inactive; inhibition [4]: inactive
Fc1ccc(OCCOc2c(-c3ccccc3)nc3ccccn23)cc1 | 7.10 | < 0.8 | 
NNC(=O)c1ccncc1 [ISONIAZID] |  | 0.02 (≈ 0.00274 µg/mL) | 
Cc1ccc2nc(-c3ccccc3)c(OCCOc3ccc(F)cc3)n2c1 | 7.30 | < 1 | inhibition [3]: Active; inhibition [4]: inactive
O=c1c(NCc2ccc(-c3ccccc3)cn2)c(-c2ccc(N3CCOCC3)cc2)c1=O | 5.02 | > 100 | 
Cc1ccc2nc(-c3ccc(F)cc3)c(OCCOc3ccc(F)cc3)n2c1 | 7.70 | 3.1 (≈ 1.18 µg/mL) | inhibition [3]: Active; inhibition [4]: inactive

Compound | pIC50 [1] | MIC80 [2] [µM] | other results
c1ccc(OCCCOc2c(-c3ccccc3)nc3ccccn23)cc1 | 6.89 | 1.6 (≈ 0.551 µg/mL) | 
Clc1ccc2nc(-c3ccccc3)c(OCCCOc3ccccc3)n2c1 | > 7.70 | < 0.5 | MBC [9]: > 100 µM
Cc1ccc2nc(-c3ccc(F)cc3)c(OCCCN3CCN(c4ccccc4)CC3)n2c1 | 7.30 | < 0.8 | 
Cc1cnc(CNc2c(-c3ccc(C(F)(F)F)cc3)c(=O)c2=O)cn1 | 5.08 | 50 (≈ 17.4 µg/mL) | 
Cc1ccc2nc(-c3ccc(F)cc3)c(OCCCNS(=O)(=O)c3ccc(F)cc3)n2c1 | 6.15 | 1.6 (≈ 0.732 µg/mL) | 
O=c1c(NCc2ccccn2)c(-c2ccc(N3CCOCC3)cc2)c1=O | 7.52 | 0.5 to 0.8 (≈ 0.175 to 0.28 µg/mL) | growth inhibition (GI) [12]: Active; Ratio (Plasma [13]): 300; Time (Mus musculus): 15 h
Cc1ccc2nc(-c3ccc(F)cc3)c(OCCNS(=O)(=O)c3ccc(F)c(Cl)c3)n2c1 | 6.40 | 3.1 (≈ 1.48 µg/mL) | 
O=c1c(NCc2ccccn2)c(-c2ccc(C(F)(F)F)cc2)c1=O | 6.52 | 6.2 (≈ 2.06 µg/mL) | 
COc1ncc(NCCCOc2c(-c3ccc(F)cc3)nc3ccc(C)cn23)cc1C | 7.10 | < 0.8 | 
Cc1ccc2nc(-c3ccc(F)cc3)c(OCCCNc3cnc(C)c(Br)c3)n2c1 | 6.68 | 0.8 (≈ 0.375 µg/mL) | 
Cc1ccc2nc(-c3ccc(F)cc3)c(OCCNCc3ccc(C)c(F)c3)n2c1 | 7.15 | 0.6 (≈ 0.244 µg/mL) | 
Cc1ccc2nc(-c3ccc(F)cc3)c(OCCCOc3cncc(F)c3)n2c1 | 7.22 | < 0.6 | 
N#Cc1ccc(-c2c(NCc3ccccn3)c(=O)c2=O)cc1 | 4.18 | 100 (≈ 28.9 µg/mL) | 
Cc1ccc2nc(-c3ccc(F)cc3)c(OCCCOc3ccc(C)nc3)n2c1 | > 7.70 | < 0.8 | 
Cc1ccc2nc(-c3ccc(F)cc3)c(OCCCOc3cccnc3)n2c1 | 6.80 | < 0.9 | 
Cc1ccc2nc(-c3ccc(F)cc3)c(OCCNC(=O)c3ccc(C)nc3)n2c1 | 5.14 | > 200 | 
Cc1ccc2nc(-c3ccccc3)c(OCCCOc3ccccc3)n2c1 | 7.52 | < 0.5 | inhibition [3]: Active; inhibition [4]: inactive
Cc1ccc2nc(-c3ccc(F)cc3)c(OCCCNc3ccc(F)c(C)n3)n2c1 | 7.22 | < 0.5 | MBC [9]: > 100 µM
